Results published in ChEMBL document CHEMBL2151019, “Potent and selective inhibitors of PI3Kδ: obtaining isoform selectivity from the affinity pocket and tryptophan shelf” (Bioorg Med Chem Lett, 2012).

Key:
[1] = Selectivity ratio of IC50 for PI3Kgamma to IC50 for PI3Kdelta
Method in brief: (§1)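 Ratios of biochemical IC50 values, each against the PI3Kδ IC50. Both IC50s come from the fluorescence polarization assay monitoring PIP2-to-PIP3 conversion by each Class I isoform.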

[2] = target: T1, Phosphatidylinositol 4,5-bisphosphate 3-kinase catalytic subunit delta isoform (Homo sapiens, UniProt O00329); assay: Inhibition of PI3K p110delta using PIP2 as substrate assessed as PIP3 formation by fluorescence polarization assay
T1 sequence (O00329 whole entry): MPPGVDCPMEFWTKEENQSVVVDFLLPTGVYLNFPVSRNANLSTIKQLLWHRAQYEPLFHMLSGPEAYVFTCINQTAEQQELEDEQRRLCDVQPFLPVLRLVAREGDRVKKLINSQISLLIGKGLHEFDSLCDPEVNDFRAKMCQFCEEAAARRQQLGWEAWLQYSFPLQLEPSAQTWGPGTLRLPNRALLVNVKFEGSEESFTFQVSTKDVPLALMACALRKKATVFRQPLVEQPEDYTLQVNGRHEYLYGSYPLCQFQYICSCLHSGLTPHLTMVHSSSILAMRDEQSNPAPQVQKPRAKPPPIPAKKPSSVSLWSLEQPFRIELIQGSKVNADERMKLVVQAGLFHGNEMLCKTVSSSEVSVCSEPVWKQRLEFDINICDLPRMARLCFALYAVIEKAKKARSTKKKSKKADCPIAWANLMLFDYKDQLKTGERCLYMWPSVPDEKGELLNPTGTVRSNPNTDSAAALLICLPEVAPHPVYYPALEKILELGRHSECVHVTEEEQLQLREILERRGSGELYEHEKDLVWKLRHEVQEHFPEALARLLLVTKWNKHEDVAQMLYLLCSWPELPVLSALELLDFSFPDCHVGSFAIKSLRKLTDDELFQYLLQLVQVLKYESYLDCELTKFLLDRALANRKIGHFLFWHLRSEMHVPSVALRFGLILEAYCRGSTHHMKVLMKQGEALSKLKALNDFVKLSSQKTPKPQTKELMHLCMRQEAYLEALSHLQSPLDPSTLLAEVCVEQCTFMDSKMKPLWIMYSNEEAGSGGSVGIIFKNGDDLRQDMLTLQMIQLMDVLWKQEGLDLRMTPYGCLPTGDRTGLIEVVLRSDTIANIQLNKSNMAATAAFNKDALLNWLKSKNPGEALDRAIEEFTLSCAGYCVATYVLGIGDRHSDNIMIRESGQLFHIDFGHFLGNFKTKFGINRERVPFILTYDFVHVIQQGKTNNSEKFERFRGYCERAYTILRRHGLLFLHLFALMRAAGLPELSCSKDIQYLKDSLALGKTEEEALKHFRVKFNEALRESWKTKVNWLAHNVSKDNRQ
Method in brief: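 Biochemical fluorescence polarization assay following conversion of PIP2 to PIP3 by PI3Kδ; IC50 determined.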

[3] = Selectivity ratio of IC50 for PI3Kalpha to IC50 for PI3Kdelta; method in brief: as §1
[4] = Selectivity ratio of IC50 for PI3Kbeta to IC50 for PI3Kdelta; method in brief: as §1
[5] = target: T1, Phosphatidylinositol 4,5-bisphosphate 3-kinase catalytic subunit delta isoform; assay: Inhibition of PI3Kdelta-mediated AKT phosphorylation in B cells in presence of human serum; type: cell-based
Method in brief: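 Cellular assay in the PI3Kδ-dependent B-cell cancer line Ri-1. Downstream pAKT measured with human serum added (serum-shifted); IC50 determined.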

[6] = AUC in Sprague-Dawley rat at 10 mg/kg, po; type: ADME, organism-based; design: dose 10 mg/kg, route oral; conditions: plasma
Method in brief: (§2)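 Oral dosing in male Sprague–Dawley rats used an MCT suspension (0.5% methylcellulose/0.2% Tween-80). Cmax, AUC and terminal half-life were taken from plasma concentration–time curves.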

[7] = Half life in BALB/c mouse at 40 mg/kg, po; type: ADME, organism-based; design: dose 40 mg/kg, route oral; conditions: in vivo
Method in brief: (§3)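 Female Balb/c mice received the compound orally as a suspension in 0.5% methylcellulose/0.2% Tween-80 (MCT). Plasma concentration–time profiles were used to derive Cmax, AUC and terminal half-life.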

[8] = Volume of distribution at steady state in Sprague-Dawley rat at 1 mg/kg, iv; type: ADME, organism-based; design: dose 1 mg/kg, route intravenous; conditions: in vivo, read-out: Vdss
Method in brief: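 Male Sprague–Dawley rats were given 1 mg/kg IV in 5% DMSO/5% Cremophor. Pharmacokinetic parameters were taken from plasma concentrations over time.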

[9] = Cmax in BALB/c mouse at 20 mg/kg, po; type: ADME, organism-based; design: dose 20 mg/kg, route oral; conditions: in vivo; method in brief: as §3
[10] = Half life in Sprague-Dawley rat at 30 mg/kg, po; type: ADME, organism-based; design: dose 30 mg/kg, route oral; conditions: in vivo; method in brief: as §2
[11] = Volume of distribution at steady state in CD1 mouse at 1 mg/kg, iv; type: ADME, organism-based; design: dose 1 mg/kg, route intravenous; conditions: in vivo, read-out: Vdss
Method in brief: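 Single IV dose of 1 mg/kg in 5% DMSO/5% Cremophor to female CD-1 mice. Pharmacokinetic parameters were taken from plasma concentrations over time.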

[12] = Half life in CD1 mouse at 5 mg/kg, po; type: ADME, organism-based; design: dose 5 mg/kg, route oral; conditions: in vivo
Method in brief: (§4)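 Female CD-1 mice were given a 5 mg/kg oral dose as an MCT suspension (0.5% methylcellulose/0.2% Tween-80). Cmax, AUC and half-life came from the plasma concentration–time profiles.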

[13] = Half life in BALB/c mouse at 20 mg/kg, po; type: ADME, organism-based; design: dose 20 mg/kg, route oral; conditions: in vivo; method in brief: as §3
[14] = Half life in Sprague-Dawley rat at 5 mg/kg, po; type: ADME, organism-based; design: dose 5 mg/kg, route oral; conditions: in vivo; method in brief: as §2
[15] = AUC in Sprague-Dawley rat at 30 mg/kg, po; type: ADME, organism-based; design: dose 30 mg/kg, route oral; conditions: plasma; method in brief: as §2
[16] = AUC in BALB/c mouse at 40 mg/kg, po; type: ADME, organism-based; design: dose 40 mg/kg, route oral; conditions: plasma; method in brief: as §3
[17] = AUC in CD1 mouse at 5 mg/kg, po; type: ADME, organism-based; design: dose 5 mg/kg, route oral; conditions: plasma; method in brief: as §4
[18] = Clearance in Sprague-Dawley rat at 1 mg/kg, iv; type: ADME, organism-based; design: dose 1 mg/kg, route intravenous; conditions: in vivo
Method in brief: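 Male Sprague–Dawley rats received 1 mg/kg intravenously in 5% DMSO/5% Cremophor. In vivo clearance was derived from plasma concentrations over time.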

[19] = Oral bioavailability in CD1 mouse at 5 mg/kg; type: ADME, organism-based; conditions: in vivo
Method in brief: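 Female CD-1 mice received an IV dose of 1 mg/kg in 5% DMSO/5% Cremophor and an oral dose of 5 mg/kg as an MCT suspension (0.5% methylcellulose/0.2% Tween-80). Plasma exposure was compared between the two routes.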

[20] = AUC in Sprague-Dawley rat at 5 mg/kg, po; type: ADME, organism-based; design: dose 5 mg/kg, route oral; conditions: plasma; method in brief: as §2
[21] = Half life in Sprague-Dawley rat at 10 mg/kg, po; type: ADME, organism-based; design: dose 10 mg/kg, route oral; conditions: in vivo; method in brief: as §2
[22] = Cmax in Sprague-Dawley rat at 5 mg/kg, po; type: ADME, organism-based; design: dose 5 mg/kg, route oral; conditions: in vivo; method in brief: as §2
[23] = Cmax in BALB/c mouse at 40 mg/kg, po; type: ADME, organism-based; design: dose 40 mg/kg, route oral; conditions: in vivo; method in brief: as §3
[24] = Cmax in CD1 mouse at 5 mg/kg, po; type: ADME, organism-based; design: dose 5 mg/kg, route oral; conditions: in vivo; method in brief: as §4
[25] = Cmax in Sprague-Dawley rat at 30 mg/kg, po; type: ADME, organism-based; design: dose 30 mg/kg, route oral; conditions: in vivo; method in brief: as §2
[26] = AUC in BALB/c mouse at 20 mg/kg, po; type: ADME, organism-based; design: dose 20 mg/kg, route oral; conditions: plasma; method in brief: as §3
[27] = Cmax in Sprague-Dawley rat at 10 mg/kg, po; type: ADME, organism-based; design: dose 10 mg/kg, route oral; conditions: in vivo; method in brief: as §2
[28] = Oral bioavailability in Sprague-Dawley rat at 5 mg/kg; type: ADME, organism-based; conditions: in vivo
Method in brief: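 Male Sprague–Dawley rats received an IV dose of 1 mg/kg in 5% DMSO/5% Cremophor and an oral dose of 5 mg/kg as an MCT suspension (0.5% methylcellulose/0.2% Tween-80). Plasma exposure was compared between the two routes.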

[29] = Clearance in CD1 mouse at 1 mg/kg, iv; type: ADME, organism-based; design: dose 1 mg/kg, route intravenous; conditions: in vivo

OCc1ccc2nc(-c3c(F)ccc4[nH]ccc34)nc(N3CCOCC3)c2n1
Ratio IC50 [1]: 38 | IC50 [2]: 27 nM | Ratio IC50 [3]: 14 | Ratio IC50 [4]: 3.7 | IC50 [5]: 145 nM

CC(C)(O)C1CCN(Cc2ccc3nc(-c4cccc5[nH]ncc45)nc(N4CCOCC4)c3n2)CC1
Ratio IC50 [1]: 260 | Ratio IC50 [3]: 22 | Ratio IC50 [4]: 78 | IC50 [5]: 480 nM

Fc1ccc2[nH]ccc2c1-c1nc(N2CCOCC2)c2nc(CN3CCOCC3)ccc2n1
Ratio IC50 [1]: 120 | IC50 [2]: 12 nM | Ratio IC50 [3]: 58 | Ratio IC50 [4]: 13 | IC50 [5]: 67 nM

CC(C)(O)C1CCN(Cc2nc3c(N4CCOCC4)nc(-c4c(F)ccc5[nH]ccc45)nc3[nH]2)CC1
Ratio IC50 [1]: 1500 | Ratio IC50 [3]: 330 | Ratio IC50 [4]: 140

CC(C)(O)C1CCN(Cc2nc3c(N4CCOCC4)nc(-c4c(F)ccc5[nH]ccc45)nc3s2)CC1
Ratio IC50 [1]: 1400 | IC50 [2]: 0.6 nM | Ratio IC50 [3]: 220 | Ratio IC50 [4]: 200

CC(C)(O)C1CCN(Cc2cc3nc(-c4c(F)ccc5[nH]ccc45)nc(N4CCOCC4)c3s2)CC1
Ratio IC50 [1]: 910 | IC50 [2]: 4 nM | Ratio IC50 [3]: 170 | Ratio IC50 [4]: 110

CC(C)(O)C1CCN(Cc2nc3nc(-c4c(F)ccc5[nH]ccc45)nc(N4CCOCC4)c3[nH]2)CC1
IC50 [2]: 1.9 nM

CC(C)(O)C1CCN(Cc2ccc3nc(-c4c(F)ccc5[nH]ccc45)nc(N4CCOCC4)c3n2)CC1
AUC [6]: 11 µM·h | half-life [7]: 5 h | Vd [8]: 8.8 L/kg | Cmax [9]: 3900 nM | half-life [10]: 4.8 h | Vd [11]: 4.9 L/kg | half-life [12]: 2.6 h | half-life [13]: 2.9 h | half-life [14]: 2.6 h | AUC [15]: 46 µM·h | AUC [16]: 63 µM·h | AUC [17]: 2.5 µM·h | clearance [18]: 59 mL/min/kg | bioavailability [19]: 80% | AUC [20]: 2.6 µM·h | half-life [21]: 3.8 h | Cmax [22]: 500 nM | Cmax [23]: 14000 nM | Cmax [24]: 900 nM | Cmax [25]: 4700 nM | AUC [26]: 13 µM·h | Cmax [27]: 1200 nM | bioavailability [28]: 90% | clearance [29]: 53 mL/min/kg

CC(C)(O)C1CCN(Cc2ccc3nc(-c4cccc5[nH]ccc45)nc(N4CCOCC4)c3n2)CC1
Ratio IC50 [1]: 610 | Ratio IC50 [3]: 370 | Ratio IC50 [4]: 210 | IC50 [5]: 55 nM

CC(C)(O)C1CCN(Cc2ccc3nc(-c4cnc(N)nc4)nc(N4CCOCC4)c3n2)CC1
Ratio IC50 [1]: 43 | IC50 [2]: 2.6 nM | Ratio IC50 [3]: 5.4 | Ratio IC50 [4]: 73 | IC50 [5]: 145 nM
